ChEMBL document CHEMBL1122366, “Potential antiatherosclerotic agents. 3. Substituted benzoic and non benzoic acid analogues of cetaben” (1983)

Legend:
Rattus norvegicus [1] = assay: In vivo triglyceride lowering activity when dosed at 0.03 % of the diet; assay type: functional
Method in brief: (§1)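 Normal rats were dosed in the diet. Serum sterol and triglyceride levels were measured and expressed as the mean percent of control values. Significance versus control was reported at p < 0.05, 0.01 and 0.001.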

Rattus norvegicus [2] = assay: In vivo triglyceride lowering activity dosed at 0.10 % of the diet.; assay type: functional; method in brief: as §1
Rattus norvegicus [3] = assay: In vivo sterol lowering activity when dosed as 0.01 % of the diet; assay type: functional; method in brief: as §1
Rattus norvegicus [4] = assay: In vivo sterol lowering activity at dose of 0.10 % of the diet; assay type: functional; method in brief: as §1
Rattus norvegicus [5] = assay: In vivo triglyceride lowering activity when dosed as 0.01 % of the diet; assay type: functional; method in brief: as §1
[6] = biological target: T1, Sterol O-acyltransferase 1 (Rattus norvegicus) (UniProt O70536); assay: In vitro inhibition of acyl coenzyme A:cholesterol acyltransferase; design: concentration or dose not given beside the values; conditions: concentration not given here
T1 sequence (whole entry): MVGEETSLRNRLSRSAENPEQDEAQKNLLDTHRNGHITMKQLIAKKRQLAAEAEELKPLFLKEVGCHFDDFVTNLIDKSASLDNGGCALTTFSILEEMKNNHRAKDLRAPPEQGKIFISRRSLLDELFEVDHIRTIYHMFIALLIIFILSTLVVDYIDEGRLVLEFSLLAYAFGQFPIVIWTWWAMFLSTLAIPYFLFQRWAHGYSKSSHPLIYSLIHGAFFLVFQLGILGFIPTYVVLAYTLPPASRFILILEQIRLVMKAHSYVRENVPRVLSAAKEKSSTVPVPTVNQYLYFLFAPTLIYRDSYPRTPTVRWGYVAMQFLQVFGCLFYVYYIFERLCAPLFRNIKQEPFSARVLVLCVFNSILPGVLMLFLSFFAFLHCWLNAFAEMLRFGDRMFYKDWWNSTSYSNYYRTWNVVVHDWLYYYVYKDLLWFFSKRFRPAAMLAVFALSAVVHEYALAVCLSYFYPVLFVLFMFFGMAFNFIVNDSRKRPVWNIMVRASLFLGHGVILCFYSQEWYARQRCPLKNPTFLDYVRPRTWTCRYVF
Method in brief: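 Enzyme fatty acyl-CoA:cholesterol acyltransferase (ACAT), assayed in vitro at a single drug concentration of 5.2 μg/mL. The value is the mean percent inhibition of enzyme activity.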

Rattus norvegicus [7] = assay: In vivo sterol lowering activity when dosed as 0.03 % of the diet; assay type: functional; method in brief: as §1

Structure (SMILES)	inhibition [6] [%]	serum triglyceride level, percent of control (Rattus norvegicus [1]) [%]	serum triglyceride, percent of control (Rattus norvegicus [2]) [%]	serum sterol level, % of control (Rattus norvegicus [3]) [%]	serum sterol level, percent of control (Rattus norvegicus [4]) [%]	serum triglyceride level, percent of control (Rattus norvegicus [5]) [%]	serum sterol level, percent of control (Rattus norvegicus [7]) [%]
CCCCCCCCCCCCCCCCNc1ccc(C(=O)NS(=O)(=O)c2ccc([N+](=O)[O-])cc2)cc1	< 43	<79	108	105	<82	92	94
CCCCCCCCCCCCCCCCN(C(C)=O)c1ccc(C(OC(C)=O)C(N)=O)cc1 (configuration not stated)	< 40	86	89	109	110	93	111
CCCCCCCCCCCCCCCCNc1ccc(C(=O)OCC2CO2)cc1 (configuration not stated)	13	<60	<53	92	<75	<74	<75
CCCCCCCCCCCCCCCCNc1cc(C(=O)[O-])c(C(=O)[O-])c(C(=O)[O-])c1.[Na+].[Na+].[Na+]	< 24	<68	93	100	97	82	100
CCCCCCCCCCCCCCCCNc1ccc(CCCC(=O)O)cc1	< 32	<61	<51	100	97	<68	95
CCCCCCCCCCCCCCCCNc1ccc(CCC(=O)O)cc1	50	<50	<37	88	92	<59	<80
CCCCCCCCCCCCCCCCNc1ccc(C(=O)Oc2ccc(C(=O)O)cc2)cc1	< 18	81	109	105	93	98	95
CCCCCCCCCCCCCCCCNc1ccc(C(C)(C)C(=O)O)cc1	< 27	121	116	93	107	109	111
CCCCCCCCCCCCCCCCNc1ccc(C2OCCO2)cc1	0	82	<47	<85	<71	100	<77
CCCCCCCCCCCCCCCCNc1ccc(C(=O)O)cc1F	< 27	89	<49	108	<79	91	98
CCCCCCCCCCCCCCCCNc1ccc(C=O)cc1	< 30	<64	<53	91	<85	<66	92
CCCCCCCCCCCCCCCCNc1ccc(C(=O)OCC(CO)OC(C)=O)cc1 (configuration not stated)	28	<71	<47	118	86	90	85
CCCCCCCCCCCCCCCCNc1ccc(C(=O)Oc2ccccc2)cc1	0	76	<76	89	<84	105	85
CCCCCCCCCCCCCCCCNc1ccc(C2=NCCCO2)cc1	2	127	<68	97	<87	99	100
CCCCCCCCCCCCCCCCNc1ccc(C(=O)NC(=O)c2ccccc2)cc1	0	<66	<58	91	<75	76	<80
CCCCCCCCCCCCCCCCNc1ccc(C(=O)OCC(=O)OCC)cc1	15	76	72	<80	<66	92	<81
CCCCCCCCCCCCCCCCNc1ccc(C(=O)OCC(O)COC(=O)c2cccnc2)cc1 (configuration not stated)	0	83	<63	103	84	93	108
CCCCCCCCCCCCCCCCNc1ccc(C(=O)NS(=O)(=O)c2ccc(N)cc2)cc1	14	87	111	93	105	78	89

Second part, led by results:

inhibition [6] [%]	Structure (SMILES)	serum triglyceride level, percent of control (Rattus norvegicus [1]) [%]	serum triglyceride, percent of control (Rattus norvegicus [2]) [%]	serum sterol level, % of control (Rattus norvegicus [3]) [%]	serum sterol level, percent of control (Rattus norvegicus [4]) [%]	serum triglyceride level, percent of control (Rattus norvegicus [5]) [%]	serum sterol level, percent of control (Rattus norvegicus [7]) [%]
< 24	CCCCCCCCCCCCCCCCNc1ccc(C(=O)NN)cc1	84	84	110	116	108	105
< 28	CCCCCCCCCCCCCCCCNc1ccc(C(=O)CC(=O)O)cc1	90	100	105	104	80	100
< 35	CCCCCCCCCCCCCCCCNc1ccc(C(=O)NC(C)=O)cc1	73	74	93	91	86	<87
0	CCCCCCCCCCCCCCCCNc1ccc(O)cc1	124	104	104	92	118	99
13	CCCCCCCCCCCCCCCCNc1ccc(C(=O)NC(C)(C)C(=O)O)cc1	90	83	89	88	84	95
11	CCCCCCCCCCCCCCCCNc1ccc(C(=O)NS(C)(=O)=O)cc1	<73	<54	94	<87	77	<84
21	CCCCCCCCCCCCCCCCNc1ccc(C(=O)NNC(C)=O)cc1	<74	<66	93	91	75	<83
< 24	CCCCCCCCCCCCCCCCNc1ccc(C(=O)OCC(=O)OC)cc1	72	74	84	<71	79	<76
